The source of these data is ChEMBL document CHEMBL1154436, “Synthesis, pharmacological activity and hydrolytic behavior of ethylenediamine and benzathine conjugates of ibuprofen” (Eur J Med Chem, 2008).

The subject of data set [1] is Rattus norvegicus. Put plainly: Antiinflammatory activity in Wistar rat assessed as inhibition of carrageenan-induced paw edema at 20 mg/kg, po administered 30 mins before carrageenan challenge measured 3 hrs after post drug dose. The class given is functional. The procedure, abridged: (§1)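 Wistar rats (150–200 g), four groups of six. Drug given orally, 0.75–1.0 ml of a suspension in 0.5% w/v sodium CMC (stocks 4, 4.23, 5.99 mg/ml), dose molecularly equivalent to ibuprofen 20 mg/kg. Control group received no drug. Carrageenan 1%, 0.1 ml, injected subplantar into the left hind paw 30 min after dosing. Paw volume measured before and after treatment. Inhibition % = [(Vt−V0)control − (Vt−V0)treated]/(Vt−V0)control × 100. One-way ANOVA versus control.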
In general terms: The carrageenan paw model is a standard test of acute inflammation.

The test system of data set [2] is Rattus norvegicus. Put plainly: Antiinflammatory activity in Wistar rat assessed as inhibition of carrageenan-induced paw edema at 20 mg/kg, po administered 30 mins before carrageenan challenge measured 24 hrs after post drug dose. Type of data set: functional. The procedure, abridged: as §1
Data set [3] relates to Mus musculus. The data set is described as follows: Analgesic activity in Swiss albino mouse assessed as protection against acetic acid-induced writhing at 20 mg/kg, po administered 3 hrs mins before acetic acid challenge relative to control. Type of data set: functional. The procedure, abridged: (§2)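 Mice, four groups of six: vehicle control 5 ml/kg, or test drug as a homogeneous suspension in 0.5% w/v aqueous sodium CMC (stocks 1, 1.05, 1.49 mg/ml), 0.5–0.6 ml orally, doses molecularly equivalent to ibuprofen 20 mg/kg. Acetic acid given i.p. at 1 ml/100 g body weight. Writhings counted over 10 min. Protection % = 100 − (test/control writhings × 100). Mean ± S.E.M.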
Background: Writhing tests count abdominal constrictions after an irritant is injected.

Data set [4] relates to Rattus norvegicus. The data set is described as follows: Gastrointestinal toxicity in Wistar rat assessed ulcer index at 100 mg/kg, po after 17 hrs. The class given is organism-based. On the set-up: dose 100 mg/kg, route oral. To be noted: in vivo. The procedure, abridged:
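Adult Wistar rats (150–200 g), four groups of six, fasted 8 h before dosing. Vehicle control, ibuprofen 100 mg/kg, or conjugate at a dose molecularly equivalent to ibuprofen 100 mg/kg. Killed 17 h after dosing, with food and water ad libitum. Gastric mucosa examined with a 4× binocular magnifier. Lesions classed as large (>2 mm), small (1–2 mm) or punctiform (<1 mm) and scored. Index = treated mean score minus control mean score.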

Data set [5] can be described thus: Chemical stability assessed as hydrolysis in phosphate buffer at pH 7.4. Type of data set: physicochemical. In a few lines:
(§3)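 Hydrolysis in HCl (pH 1.2) or phosphate (pH 7.4) buffer, 0.05 M total buffer, ionic strength held at 0.5 M with KCl, 37 °C. Released parent drug measured by UV in a chloroform extract. At pH 7.4, sampled at 0.5–10 h. pH 1.2 assay run 2 h. First-order k = 2.303/t·log(a/(a−x)), t in minutes; half-life derived. Mean of three sets.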

A short description of data set [6]: Chemical stability assessed as hydrolysis in hydrochloric acid buffer at pH 1.2. The class given is physicochemical. The procedure, abridged:
as §3

Data set [7] relates to Rattus norvegicus. The data set is described as follows: Antiinflammatory activity in Wistar rat assessed as inhibition of carrageenan-induced paw edema at 29.98 mg/kg, po administered 30 mins before carrageenan challenge measured 3 hrs after post drug dose. The class given is functional. The procedure, abridged: as §1
In data set [8] the test system is Rattus norvegicus. Put plainly: Antiinflammatory activity in Wistar rat assessed as inhibition of carrageenan-induced paw edema at 29.98 mg/kg, po administered 30 mins before carrageenan challenge measured 24 hrs after post drug dose. Type of data set: functional. The procedure, abridged:
as §1

Data set [9] relates to Mus musculus. The data set is described as follows: Analgesic activity in Swiss albino mouse assessed as protection against acetic acid-induced writhing at 29.98 mg/kg, po administered 3 hrs mins before acetic acid challenge relative to control. The class given is functional. The procedure, abridged: as §2
The subject of data set [10] is Rattus norvegicus. The data set is described as follows: Antiinflammatory activity in Wistar rat assessed as inhibition of carrageenan-induced paw edema at 21.15 mg/kg, po administered 30 mins before carrageenan challenge measured 3 hrs after post drug dose. Type of data set: functional. The procedure, abridged:
as §1

Data set [11] deals with Rattus norvegicus. The data set is described as follows: Antiinflammatory activity in Wistar rat assessed as inhibition of carrageenan-induced paw edema at 21.15 mg/kg, po administered 30 mins before carrageenan challenge measured 24 hrs after post drug dose. The class given is functional. The procedure, abridged:
as §1

The test system of data set [12] is Mus musculus. The data set is described as follows: Analgesic activity in Swiss albino mouse assessed as protection against acetic acid-induced writhing at 21.15 mg/kg, po administered 3 hrs mins before acetic acid challenge relative to control. The class given is functional. The procedure, abridged: as §2

A word on the inhibition in vivo: it is the change of the read-out against control, counted positive when it falls. Turning to `CC(C)Cc1ccc(C(C)C(=O)O)cc1` (stereo not given) [IBUPROFEN], the inhibition in vivo at 20 mg/kg with Rattus norvegicus [1] is 52.1%; in the data set on Rattus norvegicus [2], 35.6%. Further, the Activity in the data set with Mus musculus [3] is given as 23.42%. For the same molecule, the UI in the data set with Rattus norvegicus [4] was determined as 13.51.

By half-life is commonly meant how long it takes for the measured level to halve. In the case of `CC(C)Cc1ccc(C(C)C(=O)N(CCN(Cc2ccccc2)C(=O)C(C)c2ccc(CC(C)C)cc2)Cc2ccccc2)cc1` (mixture of isomers), in [5], the half-life is 1.38 h. In addition, the Stability result in data set [6] is listed as “Stable”. For the same molecule, the inhibition in vivo at 29.98 mg/kg in the data set on Rattus norvegicus [7] was 53.5%; in the data set with Rattus norvegicus [8] it was 32.4%. In addition, the Activity in the data set on Mus musculus [9] was determined as 35.84%.

On to `CC(C)Cc1ccc(C(C)C(=O)NCCNC(=O)C(C)c2ccc(CC(C)C)cc2)cc1` (mixture of isomers), for which the half-life in [5] worked out at 1.16 h. Also, in [6], the Stability result was “Stable”. The inhibition in vivo at 21.15 mg/kg in the data set on Rattus norvegicus [10] worked out at 48%; in the data set with Rattus norvegicus [11], 38%. Besides, the Activity in the data set with Mus musculus [12] was 29.63%. The UI in the data set with Rattus norvegicus [4] is recorded as 4.63.
